Source: ChEMBL document CHEMBL2311419, “Discovery of coumarin-dihydropyridine hybrids as bone anabolic agents” (J Med Chem, 2013)
Calls of active or inactive are those of the source. The rule behind the calls is not given here.

Columns and labels:
[1] = Stimulation of alkaline phosphatase activity in mouse calvarial osteoblasts after 48 hrs by spectrophotometric analysis
Summary of the method: (§1)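 Calvarial osteoblasts were exposed to compounds over 1 pM to 1 µM. ALP activity was read spectrophotometrically as optical density at 405 nm. Results were expressed as % ALP activity, with EC50 and Emax derived from the concentration series.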

Mus musculus [2] = species on record: Mus musculus; assay: Stimulation of alkaline phosphatase activity in mouse calvarial osteoblasts at 1 pM to 1 uM after 48 hrs by spectrophotometric analysis relative to nifedipine
Mus musculus [3] = species on record: Mus musculus; assay: Stimulation of alkaline phosphatase activity in mouse calvarial osteoblasts assessed as concentration required for maximum activity after 48 hrs by spectrophotometric analysis; summary of the method: as §1
Mus musculus [4] = species on record: Mus musculus; assay: Stimulation of alkaline phosphatase activity in mouse calvarial osteoblasts at 1 pM to 1 uM after 48 hrs by spectrophotometric analysis; summary of the method: as §1
Calvarial osteoblast [5] = assay: Induction of osteoblastogenesis in mouse calvarial osteoblasts assessed as increase in BMP2 expression at 100 pM to 10 nM by Western blotting analysis; type: functional, cell-based
Calvarial osteoblast [6] = assay: Induction of osteoblastogenesis in mouse calvarial osteoblasts assessed as increase in expression of osteocalcin gene at 100 pM to 10 nM by qPCR analysis relative to control; type: functional
[7] = Cytotoxicity against mouse calvarial osteoblasts assessed as cell viability at 1 pM to 1 uM after 48 hrs by MTT assay; type: cell-based; settings: calvarial osteoblast
Calvarial osteoblast [8] = assay: Induction of osteoblastogenesis in mouse calvarial osteoblasts assessed as increase in RUNX2 expression at 100 pM to 10 nM by Western blotting analysis; type: functional, cell-based
Calvarial osteoblast [9] = assay: Induction of osteoblastogenesis in mouse calvarial osteoblasts assessed as increase in expression of BMP2 gene at 100 pM by qPCR analysis relative to control; type: functional, cell-based
Calvarial osteoblast [10] = assay: Induction of osteoblastogenesis in mouse calvarial osteoblasts assessed as increase in expression of COL1 gene at 100 pM by qPCR analysis relative to control; type: functional, cell-based
Calvarial osteoblast [11] = assay: Induction of proliferation of mouse calvarial osteoblasts at 1 pM to 1 uM after 48 hrs; type: functional, cell-based
Calvarial osteoblast [12] = assay: Induction of osteoblastogenesis in mouse calvarial osteoblasts assessed as increase in expression of ALP gene at 100 pM by qPCR analysis relative to control; type: functional, cell-based
Calvarial osteoblast [13] = assay: Induction of osteoblastogenesis in mouse calvarial osteoblasts assessed as increase in expression of ALP gene at 100 pM to 10 nM by qPCR analysis relative to control; type: functional
Calvarial osteoblast [14] = assay: Induction of osteoblastogenesis in mouse calvarial osteoblasts assessed as increase in expression of COL1 gene at 100 pM to 10 nM by qPCR analysis relative to control; type: functional
Calvarial osteoblast [15] = assay: Induction of osteoblastogenesis in mouse calvarial osteoblasts assessed as increase in expression of RUNX2 gene at 100 pM to 10 nM by qPCR analysis relative to control; type: functional
Calvarial osteoblast [16] = assay: Induction of osteoblastogenesis in mouse calvarial osteoblasts assessed as increase in expression of BMP2 gene at 100 pM to 10 nM by qPCR analysis relative to control; type: functional
Calvarial osteoblast [17] = assay: Induction of mineralization in mouse calvarial osteoblasts assessed as increase of mineralized nodules formation measuring concentration required for maximum activity after 21 days by alizarin red-S staining based spectrophotometric analysis; type: functional
Calvarial osteoblast [18] = assay: Induction of osteoblastogenesis in mouse calvarial osteoblasts assessed as increase in COL1 expression at 100 pM to 10 nM by Western blotting analysis; type: functional, cell-based
Calvarial osteoblast [19] = assay: Induction of osteoblastogenesis in mouse calvarial osteoblasts assessed as increase in expression of osteocalcin gene at 100 pM by qPCR analysis relative to control; type: functional, cell-based
Calvarial osteoblast [20] = assay: Induction of osteoblastogenesis in mouse calvarial osteoblasts assessed as increase in expression of RUNX2 gene at 100 pM by qPCR analysis relative to control; type: functional, cell-based

Compound	EC50 [1] [nM]	Activity (Mus musculus [2])	Concentration giving maximum ALP activity (Mus musculus [3]) [pM]	Activity (Mus musculus [4])	further results
CCOC(=O)C1=C(C)NC2=C(C(=O)CC(C)(C)C2)C1c1cc(C(C)(C)C)c2oc(=O)c(C(=O)OCC)cc2c1 (racemic)	1560	inactive	10000	4%	–
CCC(C)c1cc(C=O)cc2cc(C(=O)OC)c(=O)oc12 (centres undefined)	–	–	–	inactive	–
COC(=O)C1=C(C)NC2=C(C(=O)CC(C)(C)C2)C1c1cc(C(C)(C)C)c2oc(=O)c(C(=O)OC)cc2c1 (racemic)	1530	inactive	10000	10%	–
CCOC(=O)C1=C(C)NC(C)=C(C(=O)OCC)C1c1cc(C(C)CC)c2oc(=O)c(C(=O)OC)cc2c1 (centres undefined)	1140	inactive	100	5%	–
COC(=O)C1=C(C)NC2=C(C(=O)CCC2)C1c1cc(C(C)(C)C)c2oc(=O)c(C(=O)OC)cc2c1 (racemic)	1340	inactive	100	14%	–
CCOC(=O)C1=C(C)NC(C)=C(C(=O)OCC)C1c1cc(C(C)(C)C)c2oc(=O)c(C(=O)OC)cc2c1	1100	28%	100	70%	Activity (Calvarial osteoblast [5]): Active; fold change (FC) (Calvarial osteoblast [6]): 1.5; Activity [7]: Non-toxic; Activity (Calvarial osteoblast [8]): Active; Activity (Calvarial osteoblast [9]): Active; Activity (Calvarial osteoblast [10]): Active; Activity (Calvarial osteoblast [11]): Active; Activity (Calvarial osteoblast [12]): Active; fold change (FC) (Calvarial osteoblast [13]): 1.5; fold change (FC) (Calvarial osteoblast [14]): 1.5; fold change (FC) (Calvarial osteoblast [15]): 1.5; fold change (FC) (Calvarial osteoblast [16]): 1.5; Concentration for maximum mineralization (Calvarial osteoblast [17]): 100 pM; Activity (Calvarial osteoblast [18]): Active; Activity (Calvarial osteoblast [19]): Active; Activity (Calvarial osteoblast [20]): Active
CCOC(=O)c1cc2cc(C=O)cc(C(C)(C)C)c2oc1=O	–	–	–	inactive	–
CCOC(=O)C1=C(C)NC2=C(C(=O)CCC2)C1c1cc(C(C)CC)c2oc(=O)c(C(=O)OCC)cc2c1 (racemic)	1010	14%	1	35%	–
CCOC(=O)C1=C(C)NC2=C(C(=O)CCC2)C1c1cc(C(C)(C)C)c2oc(=O)c(C(=O)OCC)cc2c1 (racemic)	1340	–	1	13%	–
CCC(C)c1cc(C2C(C(=O)OC)=C(C)NC(C)=C2C(=O)OC)cc2cc(C(=O)OC)c(=O)oc12 (centres undefined)	1190	12%	1	30%	Activity (Calvarial osteoblast [5]): Active; fold change (FC) (Calvarial osteoblast [6]): 1.5; Activity [7]: Non-toxic; Activity (Calvarial osteoblast [8]): Active; Activity (Calvarial osteoblast [9]): Active; Activity (Calvarial osteoblast [10]): Active; Activity (Calvarial osteoblast [11]): Active; Activity (Calvarial osteoblast [12]): Active; fold change (FC) (Calvarial osteoblast [13]): 1.5; fold change (FC) (Calvarial osteoblast [14]): 1.5; fold change (FC) (Calvarial osteoblast [15]): 1.5; fold change (FC) (Calvarial osteoblast [16]): 1.5; Concentration for maximum mineralization (Calvarial osteoblast [17]): 1 pM; Activity (Calvarial osteoblast [18]): Active; Activity (Calvarial osteoblast [19]): Active; Activity (Calvarial osteoblast [20]): Active
CCOC(=O)c1cc2cc(C3C(C(=O)OC)=C(C)NC4=C3C(=O)CCC4)cc(C(C)CC)c2oc1=O (racemic)	1230	inactive	100	12%	–
CCOC(=O)c1cc2cc(C=O)cc(C(C)CC)c2oc1=O (centres undefined)	1490	inactive	10000	6%	–
CCC(C)c1cc(C2C(C(=O)OC)=C(C)NC3=C2C(=O)CCC3)cc2cc(C(=O)OC)c(=O)oc12 (racemic)	1560	inactive	10000	4%	–
COC(=O)C1=C(C)NC(C)=C(C(=O)OC)C1c1ccccc1[N+](=O)[O-] [NIFEDIPINE]	1450	–	–	25%	Activity (Calvarial osteoblast [11]): Active; Concentration for maximum mineralization (Calvarial osteoblast [17]): 10000 pM
CCOC(=O)c1cc2cc(C3C(C(=O)OC)=C(C)NC4=C3C(=O)CC(C)(C)C4)cc(C(C)CC)c2oc1=O (racemic)	1190	16%	1	39%	–
CCOC(=O)C1=C(C)NC(C)=C(C(=O)OCC)C1c1cc(C(C)CC)c2oc(=O)c(C(=O)OCC)cc2c1 (centres undefined)	1230	inactive	100	4%	–
CCOC(=O)c1cc2cc(C3C(C(=O)OC)=C(C)NC4=C3C(=O)CCC4)cc(C(C)(C)C)c2oc1=O (racemic)	1310	inactive	1	10%	–
CCOC(=O)C1=C(C)NC2=C(C(=O)CCC2)C1c1cc(C(C)(C)C)c2oc(=O)c(C(=O)OC)cc2c1 (racemic)	1260	inactive	1	4%	–
CCOC(=O)c1cc2cc(C3C(C(=O)OC)=C(C)NC4=C3C(=O)CC(C)(C)C4)cc(C(C)(C)C)c2oc1=O (racemic)	1090	–	1	5%	–
COC(=O)c1cc2cc(C=O)cc(C(C)(C)C)c2oc1=O	–	–	–	inactive	–
COC(=O)C1=C(C)NC(C)=C(C(=O)OC)C1c1cc(C(C)(C)C)c2oc(=O)c(C(=O)OC)cc2c1	–	–	–	inactive	–
CCOC(=O)c1cc2cc(C3C(C(=O)OC)=C(C)NC(C)=C3C(=O)OC)cc(C(C)CC)c2oc1=O (centres undefined)	1510	inactive	10000	20%	–
CCOC(=O)c1cc2cc(C3C(C(=O)OC)=C(C)NC(C)=C3C(=O)OC)cc(C(C)(C)C)c2oc1=O	1040	inactive	1	7%	–
CCOC(=O)C1=C(C)NC2=C(C(=O)CC(C)(C)C2)C1c1cc(C(C)CC)c2oc(=O)c(C(=O)OCC)cc2c1 (racemic)	1280	inactive	100	3%	–
